Experimental data published in ChEMBL document CHEMBL1128192, “Differences in backbone structure between angiotensin II agonists and type I antagonists” (J Med Chem, 1995).
Where a SMILES comes first, the peptide text is derived from it. [ ]: non-standard residue; d: D form. Nva(5-OH) = N[C@@H](CCCO)C(=O)O; Aib = CC(C)(N)C(=O)O; Sar = CNCC(=O)O

Key:
[1] = molecular target: T1, Angiotensin II receptor (AT-1) type-1 (Rattus norvegicus, UniProt P29089+P25095); assay: Antagonist activity against Angiotensin II receptor type 1 as pA2; format: functional
T1 sequence (P29089 whole entry): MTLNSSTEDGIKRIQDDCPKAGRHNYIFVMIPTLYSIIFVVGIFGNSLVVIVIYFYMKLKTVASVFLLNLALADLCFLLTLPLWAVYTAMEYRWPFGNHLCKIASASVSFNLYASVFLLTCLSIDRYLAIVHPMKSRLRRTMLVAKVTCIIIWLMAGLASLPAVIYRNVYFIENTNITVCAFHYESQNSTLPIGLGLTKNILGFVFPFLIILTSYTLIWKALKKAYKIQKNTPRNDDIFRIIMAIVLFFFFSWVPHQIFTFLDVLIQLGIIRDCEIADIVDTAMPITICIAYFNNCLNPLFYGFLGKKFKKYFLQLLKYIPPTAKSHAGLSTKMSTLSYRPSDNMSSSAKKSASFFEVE
T1 sequence (P25095 whole entry): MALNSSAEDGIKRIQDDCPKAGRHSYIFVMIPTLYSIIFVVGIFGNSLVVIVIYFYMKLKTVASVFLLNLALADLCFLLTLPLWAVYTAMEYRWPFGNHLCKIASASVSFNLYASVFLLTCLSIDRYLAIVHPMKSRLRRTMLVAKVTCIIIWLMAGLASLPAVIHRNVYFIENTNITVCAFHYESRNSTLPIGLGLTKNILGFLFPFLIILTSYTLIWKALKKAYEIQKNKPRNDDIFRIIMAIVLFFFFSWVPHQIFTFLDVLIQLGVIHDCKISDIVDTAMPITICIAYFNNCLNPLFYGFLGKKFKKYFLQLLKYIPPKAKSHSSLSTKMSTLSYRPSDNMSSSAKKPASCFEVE
Outline: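 Isolated uterus from diethylstilbestrol-primed (25 μg im, 24 h) female virgin Sprague–Dawley rats, in DeJalons solution. An ANGII noncumulative dose-response curve was first set up in each tissue. Antagonist was added 2 min before ANGII, with EC50 reproducibility checked before and after. pA2 is the −log antagonist concentration that cuts the ED50 ANGII response to that of an ED50/2 dose, as the mean of ≥3 tissues.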

[2] = molecular target: Angiotensin II receptor (Rattus norvegicus) (UniProt P29089+P25095+P35351); assay: Agonist activity at Angiotensin II receptor; format: functional
Outline: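 Uteri from female virgin Sprague–Dawley rats (150–200 g) given 25 μg diethylstilbestrol im 24 h before sacrifice. Horns were cleaned and bathed in DeJalons solution. Contractions were recorded with noncumulative dosing, with washout at peak response and 10 min rest between challenges. Activity is relative to human ANGII as standard, as the mean of at least three tissues.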

Angiotensin II receptor (Rattus norvegicus), sequence (P35351 whole entry, looked up, one chain of several): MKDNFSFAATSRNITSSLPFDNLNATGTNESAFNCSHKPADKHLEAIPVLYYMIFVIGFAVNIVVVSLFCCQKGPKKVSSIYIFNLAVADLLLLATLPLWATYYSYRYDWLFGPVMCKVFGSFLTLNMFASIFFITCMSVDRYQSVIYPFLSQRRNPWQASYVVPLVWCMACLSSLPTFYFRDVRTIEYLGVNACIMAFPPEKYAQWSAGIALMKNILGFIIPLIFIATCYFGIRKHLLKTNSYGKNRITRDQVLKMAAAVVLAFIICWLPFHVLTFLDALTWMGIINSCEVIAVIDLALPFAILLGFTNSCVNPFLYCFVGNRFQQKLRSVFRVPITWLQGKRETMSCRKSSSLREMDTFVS

| pA2 [1] | Agonist activity [2] [%] | SMILES |
| --- | --- | --- |
| < 5 | – | CC[C@H](C)[C@H](NC(=O)C(Cc1ccc(C(F)(F)F)cc1)NC(=O)[C@@H](NC(=O)[C@H](CCCN=C(N)N)NC(=O)CNC)C(C)C)C(=O)N[C@@H](Cc1c[nH]cn1)C(=O)N1CCC[C@H]1C(=O)N[C@@H](Cc1ccccc1)C(=O)O (mixture of isomers) |
| 7.5 | < 0.1 | CC[C@H](C)[C@H](NC(=O)[C@H](Cc1ccc(O)cc1)NC(=O)[C@@H](NC(=O)[C@H](CCCN=C(N)N)NC(=O)[C@@H](N)CC(=O)O)C(C)C)C(=O)N[C@@H](Cc1c[nH]cn1)C(=O)N1CCC[C@H]1C(=O)N[C@@H](CCOC)C(=O)O |
| < 5 | – | CC[C@H](C)[C@H](NC(=O)C(Cc1ccc(C(=O)O)cc1)NC(=O)[C@@H](NC(=O)[C@H](CCCN=C(N)N)NC(=O)CNC)C(C)C)C(=O)N[C@@H](Cc1c[nH]cn1)C(=O)N1CCC[C@H]1C(=O)N[C@@H](Cc1ccccc1)C(=O)O (mixture of isomers) |
| 6.2 | – | CC[C@H](C)[C@H](NC(=O)[C@@H]1CCCN1C(=O)[C@H](Cc1c[nH]cn1)NC(=O)[C@@H](NC(=O)[C@H](CCCO)NC(=O)[C@@H](NC(=O)[C@H](CCCN=C(N)N)NC(=O)C(C)(C)N)C(C)C)[C@@H](C)CC)C(=O)O (H-[Aib]RV[Nva(5-OH)]IHPI-OH) |
| < 6 | – | CC[C@H](C)[C@H](NC(=O)[C@H](CCCO)NC(=O)[C@@H](NC(=O)[C@H](CCCN=C(N)N)NC(=O)C(C)(C)N)C(C)C)C(=O)N[C@@H](Cc1c[nH]cn1)C(=O)N1CCC[C@H]1C(=O)N[C@@H](Cc1ccccc1)C(=O)O (H-[Aib]RV[Nva(5-OH)]IHPF-OH) |
| < 6 | < 0.1 | CC[C@H](C)[C@H](NC(=O)[C@H](Cc1ccc(O)cc1)NC(=O)[C@@H](NC(=O)[C@@H](N)CCCN=C(N)N)C(C)C)C(=O)N[C@@H](Cc1c[nH]cn1)C(=O)N1CCC[C@H]1C(=O)N[C@@H](CCOC)C(=O)O |
| 7.6 | < 0.1 | CC[C@H](C)[C@H](NC(=O)[C@H](Cc1ccc(O)cc1)NC(=O)[C@@H](NC(=O)[C@H](CCCN=C(N)N)NC(=O)CNC)C(C)C)C(=O)N[C@@H](Cc1c[nH]cn1)C(=O)N1CCC[C@H]1C(=O)N[C@@H](CCOC)C(=O)O (stereo in doubt; form 1) |
| < 6 | – | CC[C@H](C)[C@H](NC(=O)[C@H](CCCO)NC(=O)[C@@H](NC(=O)[C@H](CCCN=C(N)N)NC(=O)CNC)C(C)C)C(=O)N[C@@H](Cc1c[nH]cn1)C(=O)N1CCC[C@H]1C(=O)N[C@@H](Cc1ccccc1)C(=O)O (H-[Sar]RV[Nva(5-OH)]IHPF-OH) |
| < 5 | – | CC[C@H](C)[C@H](NC(=O)[C@@H]1CCCN1C(=O)[C@H](Cc1c[nH]cn1)NC(=O)[C@@H](NC(=O)[C@H](CCCO)NC(=O)[C@@H](NC(=O)[C@H](CCCN=C(N)N)NC(=O)CNC)C(C)C)[C@@H](C)CC)C(=O)O (H-[Sar]RV[Nva(5-OH)]IHPI-OH) |
